Lipid droplet – hepatic lipid droplet formation modulation. AML12 mouse hepatocytes, oleate lipid droplets, BODIPY imaging. inhibition, % at 6.5 µM. 0.4% of 240,000 active. AID 1656;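 active means lipid droplet intensity inhibited by at least 50%, with more than 500 cells counted; inconclusive means wells with under 300 cells, treated as cytotoxic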
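Material – mouse AML12 hepatocyte cell line, fixed after treatment · Compound dosing – one dose, 6.5 µM compound · Times – compound with oleate, overnight · Measured by – Image-based BODIPY and DAPI two-channel analysis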
SR-BI uptake up – SR-BI HDL lipid transfer activation. 0.096% of 320,000 active. CHO ldlA[mSR-BI] cells, DiI-HDL uptake fluorescence, 3 h; 100 = double the neutral-control signal. activation, % at 12.5 µM;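 active means mean replicate activation of at least 60% and every replicate at or above 60%; inconclusive means mean or all-replicate condition met, but not both; inactive means mean below 60% and not all replicates reaching 60%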;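 further: 0% = median plate neutral-control signal and 100% = twice that signal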
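System: CHO ldlA[mSR-BI] cells / Medium: HEPES-buffered (25 mM, pH 7.4) F12 plus 0.5% BSA / Probe or stimulus: labelled HDL, 10 µg/mL / Doses: single compound concentration, delivered by pin transfer / Schedule: 3 h, 37 °C / Measured by: DiI fluorescence, bottom read / Measure: cell-associated DiI fluorescence as measure of HDL uptake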
AHR act – activators of human aryl hydrocarbon receptor; P35869; AHR-responsive luciferase reporter cells, luminescence; activation, % at 5 µM; 2.5% of 320,000 active; AID 2796; in the data active means activation above about 47%;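 further: 0% = vehicle wells and 100% = reference agonist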
SR-BI HDL uptake – blocks mouse SR-BI lipid uptake from DiI-HDL. AID 488896. inhibition, % at 12.5 µM. 0.96% of 320,000 active. ldlA[mSR-BI] CHO cells, DiI-HDL uptake fluorescence, 3 h. Q61009;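 active means mean replicate inhibition of at least 70% and a set share of replicates each scoring 70 or more; inconclusive means meets just one of the two criteria; inactive means fails both criteria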;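 further: 0% = median of neutral control wells and 100% = median of positive control wells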
Target sequence (Q61009 whole entry, looked up): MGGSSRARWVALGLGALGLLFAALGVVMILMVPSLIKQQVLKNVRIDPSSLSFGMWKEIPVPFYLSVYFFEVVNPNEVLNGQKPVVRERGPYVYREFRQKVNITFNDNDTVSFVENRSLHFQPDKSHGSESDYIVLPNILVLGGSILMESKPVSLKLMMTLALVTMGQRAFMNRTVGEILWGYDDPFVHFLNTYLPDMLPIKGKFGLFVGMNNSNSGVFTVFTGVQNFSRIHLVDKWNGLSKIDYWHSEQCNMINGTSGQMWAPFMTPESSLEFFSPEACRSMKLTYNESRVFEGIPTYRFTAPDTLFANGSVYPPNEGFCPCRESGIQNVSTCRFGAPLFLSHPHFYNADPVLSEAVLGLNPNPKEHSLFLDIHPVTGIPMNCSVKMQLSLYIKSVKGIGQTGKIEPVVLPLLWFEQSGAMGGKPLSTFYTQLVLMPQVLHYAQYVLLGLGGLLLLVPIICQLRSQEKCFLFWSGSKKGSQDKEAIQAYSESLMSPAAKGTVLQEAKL
CR mimetic SO – caloric restriction mimetics inhibiting age-related superoxide in yeast. S. cerevisiae aged cells, superoxide DHE fluorescence; stronger effect = lower value. superoxide response (% of plate mean), % at 10 µM. 0.18% of 330,000 active. AID 2690;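 active means superoxide response under a set limit, about three screen SD below normal, cut at about 65% in these data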;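 further: yeast aged for seven days with compound at 30 °C before DHE staining; 100% = average MFI of all compound-treated wells on the plate with controls excluded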
SMARCA2 act – SMARCA2 function activation, primary screen; MG213 cells, MMTV-luciferase reporter, dexamethasone, overnight; activation, % at 9.1 µM; 1% of 370,000 active; AID 652017; in the data active means activation above about 7.8%;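 further: 0% = vehicle wells and 100% = reference activator wells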
AHR act cf – human AHR activation, confirmation; 87% of 2,300 active; human cells, AHR-responsive luciferase reporter, luminescence; activation, % at 9 µM; AID 2845; shares compounds with AHR act; in the data active means activation above about 49%;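 further: HepG2 hepatoma cells carrying a DRE-driven firefly luciferase reporter; 0% = vehicle wells and 100% = reference agonist wells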
PXR counter – activates human PXR in AHR activator counter-screen; activation, % at 11.6 µM; shares compounds with AHR act; 88% of 2,300 active; cell-based PXR reporter, luciferase luminescence; AID 434939; in the data active means activation above about 11%;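 further: human hepatoma DPX-2 cells expressing full-length human PXR; 0% = DMSO and 100% = reference agonist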
DiI quench – quenches DiI-HDL fluorescence, an SR-BI assay artifact; shares compounds with SR-BI HDL uptake; cell-free DiI-HDL fluorescence quenching, 30 min; AC50, µM (doses to about 35 µM), inactives show at the highest dose activity change, negative = quenching; 20% of 470 active;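 active means quenching, a falling signal, with AC50 below a set limit tied to the top valid dose, actives reach about 32 µM in these data; inconclusive means no clear call, values can overlap the other calls; inactive means rising signal, and the rest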
SMARCA2 act conf – confirmation of SMARCA2 (BRM) function activators | 30% of 3,500 active | AID 652260 | MG213 cells, MMTV-luciferase with dexamethasone, luminescence, overnight; MG213 cells expressing E1A, Rb sequestered; DMSO wells 0%, reference activator 100% | activation, % at 9.1 µM | shares compounds with SMARCA2 act;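 active means activation above its plate's cutoff, the mean activation of tested wells plus 3 SD, cut at about 7.9% in these data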
GAL4-VP16 Luc – GAL4-VP16 reporter activation counter-screen; shares compounds with SMARCA2 act; HEK293 GAL4-VP16 pG5luc reporter, luciferase luminescence; scaled: DMSO wells 0%, SAHA wells 100%; activation, % at 9.1 µM; 41% of 3,500 active; AID 686939;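 active means activation above the solvent-only control well mean plus 3 SD, averaged across control plates, cut at about 5.2% in these data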
Active calls of the source: *; ? = inconclusive; / = not tested or not shown. The list is not random: actives were taken first. Their share in the collection is about 4.3%.

SMILES	Lipid droplet	SR-BI uptake up	AHR act	SR-BI HDL uptake	CR mimetic SO	SMARCA2 act	SMARCA2 act conf	GAL4-VP16 Luc	others
Cc1cc(NC(=O)CCl)no1	-29.9	0.8	-0.7	-0.8	95.9	8.9*	1.2	0.4
C=C1C(C)C2C(Cc3ccccc3)NC(=O)C23C(OC(C)=O)C=CC(C)(O)CC(C)CC=CC3C1O (stereo unspecified)	/	13.7	/	-13.7	/	13.9*	14.2*	5.1
CN(C(=O)Oc1ccc(C(=O)c2ccc(Cl)cc2)cc1)c1ccccc1	21.7	21.5	-0.4	-21.5	94.8	0.6	/	/
C=C1C(=O)OC2C1CCC(C)C1(O)C=CC(=O)C21C (stereo unspecified)	/	17.8	/	-17.8	/	8.4*	15.2*	2.2
Cc1c(CCN)ccc2c1[nH]c1ccccc12	-10.2	26.7	92.1*	-26.7	65.3*	-3.9	/	/	AHR act cf=29.2;PXR counter=13.3*
O=C(NCCN1CCC2(CC1)C(=O)NCN2c1ccccc1)c1ccccc1F	/	/	/	/	/	1.0	/	/
C=CCNC(=S)Nc1ccc(OC(=O)Nc2ccc(Cl)c(Cl)c2)cc1	-16.7	28.5	/	-28.5	/	-0.7	/	/
N#CCCC#N	/	/	/	/	/	0.3	/	/
Clc1cc(Cl)cc(CN2Cc3ccccc3-n3nncc3C2)c1	/	/	/	/	/	5.8	/	/
C=C1C(=O)C(C)=C2C(=O)N3Cc4[nH]c5ccccc5c4CC3(C(=O)OC)C12 (stereo unspecified)	/	/	/	/	/	9.2*	6.6	2.5
CN1C[C@H](O)[C@H]2C[C@@H]1c1ccccc1O2	/	/	/	/	/	-1.9	/	/
COC(=O)C1=C(C(=O)OC)SC2(S1)C(C(=O)OC)=C(C(=O)OC)Sc1c2ssc1=O	/	10.2	/	-10.2	/	61.9*	-9.5	8.4*
CC12CCC3C(CCCC4CC(=O)CCC43C)C1CCC2O (stereo unspecified)	/	16.7	/	-16.7	/	-1.5	/	/
C=C1C(=O)O[C@H]2C[C@@H](C)[C@@H]3C=CC(=O)[C@@]3(C)C[C@H]12	-34.9	/	-1.8	/	/	-8.2	/	/
Nc1c(C(=O)NCc2ccco2)c2nc3ccccc3nc2n1CCN1CCCCC1	-22.7	-1.3	5.4	1.3	110.8	8.8*	4.3	-0.9
C[C@]1(O)CCC2C3CC[C@H]4C[C@@H](OC(=O)CNC(=O)CN)CC[C@]4(C)C3CC[C@@]21C (stereo partly specified)	/	-1.4	-0.4	1.4	87.6	-3.8	/	/
COC(=O)C1=C(C)NC(C)=C(C(=O)OC)C1c1ccccc1[N+](=O)[O-]	-19.1	-2.5	106.0*	2.5	110.4	-6.2	/	/	AHR act cf=13.7
O=C(Nc1ccc(Cl)c(Cl)c1)c1ccco1	-11.4	12.4	13.3	-12.4	95.9	8.2*	3.0	9.2*
COC(=O)c1cn(C(=O)c2cccc3ccccc23)c2ccccc12	5.0	-73.0	-0.1	73.0*	98.6	-2.1	/	/	DiI quench=-1.7%
O=C(c1ccccc1)N1Cc2cc(Br)ccc2-n2nncc2C1	/	/	/	/	/	-0.8	/	/
CN1CCN(c2ccc3c(c2)S(=O)(=O)c2ccccc2C3=O)CC1	/	8.3	42.7	-8.3	98.2	8.6*	8.2*	8.8*
COC(=O)C1=C(c2cc3ccccc3o2)C[C@@H]2CC[C@H]1N2C(=O)N1CCOCC1	/	-9.1	1.4	9.1	93.9	-1.5	/	/
S=P1(Oc2ccccc2)Nc2ccccc2N1	/	11.2	/	-11.2	/	12.1*	5.3	3.1
O=[N+]([O-])c1ccc(N(CCO)CCO)c2c1no[n+]2[O-]	/	/	/	/	/	15.5*	13.1*	1.5
O=C(NC1CCCCC1)N1Cc2cc(Br)ccc2-n2nncc2C1	/	/	/	/	/	0.3	/	/
SMILES	Lipid droplet	SR-BI uptake up	AHR act	SR-BI HDL uptake	CR mimetic SO	SMARCA2 act	SMARCA2 act conf	GAL4-VP16 Luc	others
N#Cc1cn(C2OC(CO)C(O)C2O)c2ncnc(N)c12 (stereo unspecified)	/	?	/	-184.7	/	8.5*	17.3*	-3.8
C[C@]12CC[C@H](N)CC1=CCC1C2CC[C@@]2(C)C1CC[C@@H]2O (stereo partly specified)	/	5.9	-0.9	-5.9	123.2	3.3	/	/
CC(C)(C)c1ccc(C(=O)C2CCCN(Cc3ccon3)C2)cc1 (stereo unspecified)	1.9	-12.3	17.1	12.3	94.0	0.9	/	/
C[C@]12CCC3[C@@H](CCC4=CC(=O)CC[C@@]43C=O)C1CCC2=O (stereo partly specified)	-2.6	10.1	2.2	-10.1	114.3	-2.8	/	/
CN(C)C(=O)Oc1ccc(OC(=O)c2ccccc2)cc1	7.8	6.8	0.2	-6.8	91.9	11.3*	8.2*	-0.5
C[C@]12CCC(=O)C=C1CCC1C2CC[C@@]2(C)C1CC[C@@H]2O (stereo partly specified)	/	3.3	-1.8	-3.3	91.7	-4.2	/	/
CS(=O)(=O)c1ccc(C2=C(CNC(=O)c3cccnc3)[C@H]3CC[C@@H](C2)N3Cc2ccccc2)cc1	/	/	/	/	/	12.7*	-2.6	0.4
O=P(OCCCl)(OCCCl)OCCCl	/	/	/	/	/	0.1	/	/
Cc1ccc(C)c(Cn2c(C(=O)O)c(C=O)c3ccccc32)c1	5.5	5.5	3.2	-5.5	110.2	3.6	/	/
CN1CCN(c2ccc([N+](=O)[O-])c3no[n+]([O-])c23)CC1	-50.5	21.7	7.4	-21.7	141.0	-8.1	/	/
COc1cccc(NC2=NCCS2)c1	/	/	/	/	/	-4.6	/	/
Cc1c(OC(=O)N(C)C)ccc2c1O/C(=C\c1ccco1)C2=O	-25.5	/	/	/	95.3	8.2*	3.6	5.9*
CC(Cc1ccccc1)/[N+]([O-])=C\c1ccc(C(F)(F)F)cc1 (stereo unspecified)	/	11.4	1.9	-11.4	105.0	9.2*	11.3*	6.3*
O=C(NCCN1CCC2(CC1)C(=O)NCN2c1ccccc1)c1ccc(F)cc1	/	/	/	/	/	-3.2	/	/
C[C@]12CC[C@H](O)C[C@@H]1CC[C@@H]1[C@@H]2CC[C@]2(C)C(=O)CC[C@@H]12	0.0	10.0	-0.7	-10.0	70.3	0.0	/	/
COc1ccc(NC(=O)C2C3CCC(O3)C2C(=O)O)c(OC)c1 (stereo unspecified)	30.7	-9.9	1.1	9.9	101.0	3.7	/	/	DiI quench=-8.2%
O=C(CNCc1c(F)cccc1F)N1CCC2(CC1)OCCO2	/	/	/	/	/	8.6*	16.4*	2.8
N#Cc1c(Br)n(C2OC(CO)C(O)C2O)c2ncnc(N)c12 (stereo unspecified)	/	-13.4	/	13.4	/	62.5*	52.1*	-1.5
COCCOC(=O)c1c(N)n(Cc2ccco2)c2nc3ccccc3nc12	21.0	24.4	82.0*	-24.4	102.4	0.3	/	/	AHR act cf=35.7;PXR counter=91.5*
Cc1ccccc1[N+](=O)[O-]	/	0.9	-0.6	-0.9	113.0	-1.6	/	/
